Data on 1 molecule can be found in ChEMBL document CHEMBL4316598, “Synthesis, antiproliferative and apoptosis induction potential activities of novel bis(indolyl)hydrazide-hydrazone derivatives” (Bioorg Med Chem, 2019).

Assay [1] relates to HeLa. The assay can be described thus: Induction of apoptosis in human HeLa cells assessed as viable cells at 1 uM after 16 hrs by annexin-V FITC/propidium iodide staining based flow cytometric analysis relative to control. The settings on record: read-out: Activity. The format is functional. The essentials: (§1)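 Cells were grown in DMEM with 10% heat-inactivated FBS at 37 °C and 5% CO₂, then plated at 500,000 cells/well in 24-well plates. They were treated from a DMSO stock (DMSO ≤0.1%) for 8, 12 or 16 h. After a PBS wash, cells were resuspended in binding buffer (10 mM HEPES pH 7.4, 2.5 mM CaCl₂, 140 mM NaCl, 0.1% BSA), stained 40 min with FITC-annexin V, then with PI, and run on the flow cytometer immediately. Values are the mean of three independent experiments.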

The subject of assay [2] is MCF7. The assay can be described thus: Induction of apoptosis in human MCF7 cells assessed as necrotic cells at 1 uM after 16 hrs by annexin-V FITC/propidium iodide staining based flow cytometric analysis relative to control. The format is functional. An outline of the steps: as §1
In general terms: In flow cytometry, cells or beads pass a laser one at a time.

For assay [3], the system named is HEK293. The assay can be described thus: Cytotoxicity against HEK293 cells assessed as reduction in cell viability after 4 hrs by MTT assay. The format is cell-based, Homo sapiens. The settings on record: Homo sapiens, HEK293, 4 h; read-out: IC50. An outline of the steps:
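MTT: 10,000–20,000 cells/well attached for 16 h, then washed twice with serum-free RPMI. Treated with 1–200 µM for 4 h, 3 parallel runs per concentration. MTT added for 2 h; medium partly removed and isopropanol added. A590 read. Viability = (A treated − A doxorubicin)/(A medium − A doxorubicin)×100. Mean of three experiments, triplicate wells each.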
A general note: Tetrazolium assays rely on reduction of a dye to a coloured formazan, in cell work by metabolically active cells.

The test system of assay [4] is MCF7. Briefly: Induction of nitric oxide production in human MCF7 cells measured over 8 hrs by Griess reaction based assay. The format is functional, cell-based. An outline of the steps:
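Cells seeded at 2×10^6 cells/well for 12 h, then exposed to 1, 5 and 10 μM compound for 8 h at 37 °C. Culture supernatant mixed with Griess reagent (0.002% N-1-naphthyl-ethylenediamine dihydrochloride, 0.5% sulfanilic acid, 14% glacial acetic acid). Nitrite read by absorbance at 550 nm and compared with vehicle group.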
For orientation: Nitrite, measured by Griess reagent, commonly stands in for NO production.

In assay [5] the target is T1, Mitogen-activated protein kinase; ERK1/ERK2 (Homo sapiens) (UniProt P27361+P28482). Briefly: Induction of ERK/MAPK signal transduction pathway in human MCF7 cells assessed as increase ERK1/2 translocation. The class given is cell-based.
T1 sequence (P27361 whole entry, looked up): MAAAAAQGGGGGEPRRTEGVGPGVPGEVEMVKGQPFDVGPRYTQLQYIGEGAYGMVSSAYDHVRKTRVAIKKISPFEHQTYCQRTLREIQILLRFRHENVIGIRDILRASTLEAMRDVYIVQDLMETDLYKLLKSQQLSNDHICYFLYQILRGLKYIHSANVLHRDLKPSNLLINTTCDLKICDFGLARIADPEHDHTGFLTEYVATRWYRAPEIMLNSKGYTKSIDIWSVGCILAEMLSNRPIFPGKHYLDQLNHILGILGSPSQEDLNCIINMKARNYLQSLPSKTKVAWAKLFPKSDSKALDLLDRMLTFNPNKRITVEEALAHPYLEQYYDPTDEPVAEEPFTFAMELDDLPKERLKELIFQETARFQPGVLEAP
T1 sequence (P28482 whole entry, looked up): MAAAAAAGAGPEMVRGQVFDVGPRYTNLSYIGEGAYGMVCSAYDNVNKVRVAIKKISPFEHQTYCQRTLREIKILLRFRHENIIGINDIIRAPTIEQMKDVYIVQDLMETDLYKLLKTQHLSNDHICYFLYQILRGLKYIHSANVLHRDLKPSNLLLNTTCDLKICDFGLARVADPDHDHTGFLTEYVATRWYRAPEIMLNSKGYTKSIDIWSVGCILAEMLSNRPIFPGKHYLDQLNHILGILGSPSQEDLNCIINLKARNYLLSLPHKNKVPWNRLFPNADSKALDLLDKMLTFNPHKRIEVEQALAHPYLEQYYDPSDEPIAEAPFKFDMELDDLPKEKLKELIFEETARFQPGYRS
Assay [6] has as its system HeLa. The assay can be described thus: Induction of caspase-dependent apoptosis in human HeLa cells assessed as activation of caspase-8 at 1 to 3 uM after 24 hrs by Western blot analysis. The format is functional, cell-based. The essentials: (§2)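 Cells were treated at 1, 3 and 5 µM for 24 h at 37 °C. Lysis was in ice-cold Triton X-100 buffer with protease and phosphatase inhibitors; nuclear proteins were extracted separately. Protein was quantified by BCA. Lysates were separated by electrophoresis, transferred to nitrocellulose and blocked in non-fat milk for 1 h. Primary antibody was applied overnight at 4 °C and secondary for 1 h at 28 °C. Detection was by enhanced chemiluminescence.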

For assay [7], the system named is HeLa. The assay can be described thus: Induction of apoptosis in human HeLa cells assessed as necrotic cells at 1 uM after 8 hrs by annexin-V FITC/propidium iodide staining based flow cytometric analysis relative to control. The class given is functional. An outline of the steps:
as §1

For assay [8], the system named is HeLa. The assay can be described thus: Induction of caspase-dependent apoptosis in human HeLa cells assessed as activation of caspase-9 at 1 to 3 uM after 24 hrs by Western blot analysis. The format is functional, cell-based. An outline of the steps:
as §2

For assay [9], the system named is HeLa. The assay can be described thus: Induction of apoptosis in human HeLa cells assessed as up-regulation of total p53 level at 5 uM after 12 hrs by sandwich ELISA. The class given is functional, cell-based. The essentials: (§3)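 Cells were treated at 5 µM for 12, 24 and 48 h. Lysis was in ice-cold lysis buffer with 1 mM PMSF (5 min on ice), followed by three freeze-thaw cycles and a 10 min spin at 4 °C. Acetylated and total p53 were measured in the supernatant by kit sandwich ELISA, read at 450 nm. The control index is sample absorbance divided by that of untreated cells at the same time. Values are mean ± SD of triplicate experiments.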

The target in assay [10] is T1, Mitogen-activated protein kinase; ERK1/ERK2 (Homo sapiens). The assay can be described thus: Activation of ERK1/2 phosphorylation in human MCF7 cells assessed as increase in ratio of phosphorylated ERK1/2 to total ERK1/2 level at 5 uM by ELISA. The format is cell-based. The essentials: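 Cell-based ELISA: HeLa or MCF-7 cells (20×10^3/well) grown overnight at 37 °C, 5% CO2, treated with 5 μM, then fixed and blocked. Probed with rabbit anti-total and anti-phospho P38, JNK or ERK1/2 (1:100), then HRP anti-rabbit IgG. Result is the phospho/total ratio; inhibitor arms use […], […] or SP600125. n=3.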

Assay [11] has as its system MCF7. The assay can be described thus: Induction of ROS generation in human MCF7 cells at 5 uM after 12 hrs by CM-H2DCFDA staining-based FACS analysis. The class given is functional, cell-based. The essentials:
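CM-H2DCFDA ROS: HeLa or MCF-7 cells at 2×10^6/well in 6-well plates treated with 5 μM (final) for 12 or 24 h at 37 °C. Cells harvested, washed with PBS, stained with CM-H2DCFDA in PBS 30 min at 37 °C, washed with ice-cold PBS. Read by FACScan with 488 nm argon laser.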

For assay [12], the system named is MCF7. Briefly: Induction of apoptosis in human MCF7 cells assessed as up-regulation of acetylated p53 level at 5 uM after 24 hrs by sandwich ELISA. The format is functional, cell-based. An outline of the steps: as §3
Assay [13] concerns HeLa. Briefly: Induction of apoptosis in human HeLa cells assessed as change in Bcl-2 level at 1 to 3 uM after 24 hrs by Western blot analysis. The format is functional, cell-based. The essentials: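 Western blot: HeLa cells treated 24 h at 37 °C, lysed on ice, protein quantified by BCA. Proteins separated by electrophoresis, transferred to nitrocellulose, blocked 1 h in non-fat milk. Primary antibody (Bcl2) applied overnight at 4 °C, secondary 1 h at 28 °C, detected by enhanced chemiluminescence.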

The test system of assay [14] is MCF7. The assay can be described thus: Induction of ERK/MAPK signal transduction pathway in human MCF7 cells assessed as increase in p53 expression. The class given is cell-based.
Assay [15] concerns MCF7. The assay can be described thus: Induction of cell cycle arrest in human MCF7 cells at 1 uM after 16 hrs by propidium iodide/RNase A staining based FACS analysis. The class given is functional. An outline of the steps:
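Cells were seeded at 1 million cells/mL in 24-well plates and grown to 70% confluence. They were exposed at 1 µM for 16 h, washed in cold PBS, fixed in absolute ethanol and stored at −20 °C. Staining was with RNase A (20 µg/mL final) and PI (50 µg/mL final) for 30 min at 37 °C in the dark. Results are given as the percentage of cells in each cell-cycle phase by FACS.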

Assay [16] concerns HeLa. Briefly: Induction of apoptosis in human HeLa cells assessed as necrotic cells at 1 uM after 12 hrs by annexin-V FITC/propidium iodide staining based flow cytometric analysis relative to control. The format is functional. The essentials: as §1
Assay [17] is filed under the species Homo sapiens. Briefly: Inhibition of PKA phosphorylation (unknown origin) after 5 to 60 mins by bioluminescence assay. The essentials: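 Kinase activity measured with compound at 1, 5, 10 and 50 μM, using a Kinase Reaction Rate Kit. Phosphorylation was followed by bioluminescent monitoring of ATP consumption, with light read at 5 min and 1 h. Staurosporine served as positive control. Data given as % kinase inhibition (% of control activity), from two separate experiments.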

The IC50 is the concentration that gives 50% inhibition.

The source made the active and inactive calls. No cut-off for these calls is given here.

Turning to `Cn1cc(/C=N\NC(=O)c2cn(C)c3ccc(Br)cc23)c2ccccc21`, the viability at 1 µM in assay [1] came to 14.3%. The Activity in assay [2] is 4.71%; in assay [4], “Dose-dependent effect”; in assay [7], 0.57%; in assay [16], 0.3%. Also, the IC50 in assay [3] was above 200 µM. In addition, the outcome in assay [5], in assay [9], in assay [10], in assay [11], in assay [12] and in [14] was Active. Further, the result in assay [6], in assay [8], in assay [13] and in assay [15] was inactive. Also, the inhibition result in [17] is “Dose-dependent effect”.
